The source made the active and inactive calls. No cut-off for these calls is given here.
What was measured:
HeLa [1] = assay: Cell cycle arrest in human HeLa cells by accumulation at 2N stage at 30 nM after 24 hrs; assay type: functional
In short: (§1)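 HeLa cells exposed to 30 nM compound for the indicated times. DNA content measured by FACS to score 2N versus tetraploid (4N) populations.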

HeLa [2] = assay: Cell cycle arrest in human HeLa cells by accumulation at 4N stage at 30 nM after 24 hrs; assay type: functional; in short: as §1
[3] = target: T1, Ornithine aminotransferase, mitochondrial (Homo sapiens) (UniProt P04181); assay: Binding affinity to ornithine delta-amino transferase in human HeLa cells by silver stained SDS/PAGE method; assay type: cell-based
T1 sequence (whole entry): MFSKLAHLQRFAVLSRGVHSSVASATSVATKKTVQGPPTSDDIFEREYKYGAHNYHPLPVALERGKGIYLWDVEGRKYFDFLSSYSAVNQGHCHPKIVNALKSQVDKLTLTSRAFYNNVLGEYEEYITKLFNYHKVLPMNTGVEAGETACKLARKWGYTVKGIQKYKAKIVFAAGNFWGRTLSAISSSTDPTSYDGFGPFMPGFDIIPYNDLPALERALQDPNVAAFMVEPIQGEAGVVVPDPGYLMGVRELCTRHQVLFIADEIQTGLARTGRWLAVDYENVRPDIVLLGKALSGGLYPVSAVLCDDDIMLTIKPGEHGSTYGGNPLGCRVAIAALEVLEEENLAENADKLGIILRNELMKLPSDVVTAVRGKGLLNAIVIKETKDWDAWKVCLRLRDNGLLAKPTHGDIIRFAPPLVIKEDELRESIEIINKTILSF
In short: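 HeLa nuclear extract, dialysed into buffer B (20 mM Hepes-KOH pH 7.5, 10 mM KCl, 1.5 mM MgCl₂, EDTA, EGTA, DTT, PMSF, plus 150 mM NaCl) with 0.1% Nonidet P-40. Extract fractionated on Hitrap Q anion exchange; fractions incubated overnight at 4°C with biotinylated probe precoupled to avidin agarose. Bound proteins resolved by silver-stained SDS/PAGE; specific ~50 kDa bands identified by mass spectrometry.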

[4] = Binding affinity to tubulin
HeLa [5] = assay: Antimitotic activity in human HeLa cells; assay type: functional, cell-based
[6] = system: Ornithine aminotransferase, mitochondrial (Xenopus laevis); assay: Binding affinity to ornithine delta-amino transferase in RanGTP L43E mutant pre-treated Xenopus egg extracts; details: egg extract
[7] = target: T2, Ornithine aminotransferase, mitochondrial (Mus musculus) (UniProt P29758); assay: Inhibition of ornithine delta-amino transferase activity in mouse liver mitochondria
T2 sequence (whole entry): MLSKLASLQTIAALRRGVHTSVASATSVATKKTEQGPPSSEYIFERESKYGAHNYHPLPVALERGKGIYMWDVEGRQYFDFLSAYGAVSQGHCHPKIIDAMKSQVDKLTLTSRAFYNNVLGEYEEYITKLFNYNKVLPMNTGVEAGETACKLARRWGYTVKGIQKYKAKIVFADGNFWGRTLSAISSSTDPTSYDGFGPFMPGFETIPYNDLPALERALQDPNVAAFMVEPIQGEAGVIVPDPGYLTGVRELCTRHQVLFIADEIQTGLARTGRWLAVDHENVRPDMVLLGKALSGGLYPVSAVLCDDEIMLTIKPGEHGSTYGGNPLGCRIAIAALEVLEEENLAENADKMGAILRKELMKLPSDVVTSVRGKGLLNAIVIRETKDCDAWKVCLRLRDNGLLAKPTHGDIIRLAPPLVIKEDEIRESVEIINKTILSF
In short: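 Crude OAT prepared from mouse liver. Enzyme added last with a compound dilution series; shaken at 37°C for 20 min. Δ¹-pyrroline-5-carboxylate detected by reaction with o-aminobenzaldehyde; absorbance read at 443.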

Xenopus = assay: Effect on RanGTP L43E mutant-stimulated microtubule aster formations in Xenopus egg extract
HeLa [8] = assay: Cell cycle arrest in human HeLa cells assessed as phosphorylated histone H3 level at 30 nM after 24 hrs; assay type: functional, cell-based
In short: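 HeLa cells dosed with 30 nM compound for a time course. Cell extracts immunoblotted for phosphorylated histone H3 as mitotic marker, with actin as loading reference.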

U2OS = assay: Cell cycle arrest in human U2OS cells assessed as abnormal spindle structure formation at 30 nM after 16 hrs; assay type: functional, cell-based
HeLa [9] = assay: Cell cycle arrest in human HeLa cells assessed as abnormal spindle structure formation at 30 nM after 24 hrs; assay type: functional, cell-based
In short: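 HeLa cells grown 24 h with or without 30 nM compound, then fixed in 4% formaldehyde. Stained with anti-α-tubulin monoclonal (1:1,000) and DAPI; spindle and nuclear morphology imaged by confocal microscopy. Abnormal mono-/multipolar spindles and multinucleate cells counted as a percentage of cells.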

| Activity [3] | Activity [4] | SMILES | Activity [7] | further results |
| --- | --- | --- | --- | --- |
|  |  | [H][C@]12Nc3c4cccc3[C@]13C1=C(N=C(O1)[C@H](C(C)C)NC(=O)[C@@H](NC(=O)[C@@H](O)C(C)C)Cc1ccc(c3c1)O2)c1nc(Cl)c(o1)-c1c(Cl)[nH]c2cccc-4c12 [DIAZONAMIDE A] |  | Activity (HeLa [1]): 6.9%; Activity (HeLa [2]): 85.69% |
| Active | inactive | CC(CCCCNC(=O)CCCC[C@@H]1SC[C@@H]2NC(=O)N[C@@H]21)[C@H](O)C(=O)N[C@H]1Cc2ccc3c(c2)[C@]24C5=C(N=C(O5)[C@H](C(C)C)NC1=O)c1nc(Cl)c(o1)-c1c(Cl)[nH]c5cccc(c15)-c1cccc2c1O[C@@H]4O3 (stereo partly specified) | inactive | Activity (HeLa [5]): Active; Activity [6]: inactive; Activity (Xenopus): Active |
|  |  | C#CC(N)CCC(=O)O (stereo unspecified) | Active |  |
|  |  | CC(C)[C@H](O)C(=O)N[C@H]1Cc2ccc3c(c2)[C@]24C5=C(N=C(O5)[C@H](C(C)C)NC1=O)c1nc(Cl)c(o1)-c1c(Cl)[nH]c5cccc(c15)-c1cccc2c1N[C@@H]4O3 | inactive | Activity (HeLa [8]): Active; Activity (U2OS): Active; Activity (HeLa [9]): Active |
| inactive | inactive | CC(CCCCNC(=O)CCCC[C@@H]1SC[C@@H]2NC(=O)N[C@@H]21)[C@H](O)C(=O)N[C@H]1Cc2ccc3c(c2)[C@]2(C4=C(c5nc(Cl)c(-c6c(Cl)[nH]c7ccccc67)o5)N=C(O4)[C@H](C(C)C)NC1=O)c1ccccc1O[C@@H]2O3 (stereo partly specified) |  |  |
|  |  | CC(C)[C@H](O)C(=O)N[C@H]1Cc2ccc3c(c2)[C@]24C5=C(N=C(O5)[C@H](C(C)C)NC1=O)c1nc(Cl)c(o1)-c1c(Cl)[nH]c5cccc(c15)-c1cccc2c1O[C@@H]4O3 | inactive |  |

Reference: ChEMBL document CHEMBL1147063, “Diazonamide toxins reveal an unexpected function for ornithine delta-amino transferase in mitotic cell division” (2007)
